Source: ChEMBL document CHEMBL4513216, “Probing the Open Global Health Chemical Diversity Library for Multistage-Active Starting Points for Next-Generation Antimalarials” (ACS Infect Dis, 2020)

Assay: Toxicity liver stage against HepG2, at 10uM
Assay type: cell-based
Set-up: test concentration 10 uM, cell line HepG2-A16-CD81EGFP
Settings: human, HepG2-A16-CD81EGFP cells; read-out: INHIBITION
Outline: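 Uninfected HepG2-A16-CD81EGFP cells, 3 × 10^3 per well, 1536-well, plated on prespotted compound at 10 μM final, parasite-free screening media added to match infected plates; puromycin 10 μM positive, DMSO 0.5% negative; run in parallel with 48 h PbLuc assay at 37 °C, 5% CO2; viability by CellTiter-Glo luminescence, normalized to controls.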

Row | SMILES | cytotoxicity at 10 µM
1 | CCN1CCN(C(C)CNC(=O)Nc2nnc(C)s2)CC1 (configuration not stated) | -12.2%
2 | Cc1cc(C)n2c(CCCNS(=O)(=O)c3ccccc3)nnc2n1 | 1.18%
3 | COCCN1C[C@H]2CCN(C(=O)Nc3ccccc3C)CC[C@H]2S1(=O)=O | 0.64%
4 | COCC(=O)N1CCC2(CC1)CCn1c(-c3cccc(OC)c3)cnc12 | -5.21%
5 | COc1cccc(N2CC3(CCN(c4cc(OC)ncn4)C3)CC2=O)c1 (configuration not stated) | 21.7%
6 | Cn1cc(CN2CCC3(CC2)CC(=O)Nc2ccccc23)cn1 | 8.49%
7 | CN(C)C(=O)CNC(=O)c1nc2c(s1)CCCN2Cc1ccccc1 | 8.13%
8 | CC(=O)N1CCCc2sc(C(=O)Nc3ccc(C)nc3)nc21 | 7.46%
9 | O=C(NC1CCCC1)c1nc2c(o1)CN(C(=O)CO)C2 | 10%
10 | CS(=O)(=O)N1CCC2(CC1)CC(OCC1CCOCC1)CO2 (configuration not stated) | 8.16%
11 | CCS(=O)(=O)N1CC[C@H]2OCC[C@@]2(c2nnc(C)o2)C1 | 7.95%
12 | Cc1noc(C2CN(S(=O)(=O)C3CC3)Cc3ccnn3C2)n1 (configuration not stated) | 7.19%
13 | CC1=N[C@@]2(CC[C@@H]3CN(C(=O)NC(C)C)C[C@@H]32)C(=O)N1CC(C)C | 7.74%
14 | CCc1nc(C#N)c(N2CCC(c3nc(-c4ccccc4)no3)CC2)o1 | 0.689%
15 | COc1ccc2c(ccn2CCN)c1 | -0.73%
16 | O=C(NC1CC1)c1ccc2ccc(N3CCN(CC4CC4)CC3)n2c1 | 1.26%
17 | Cc1nc(N2CCCC2)nc2c1CN(C(=O)N1CCOCC1)CC2 | 6.17%
18 | Cn1cc(CN2CCCn3cnc(COCC4CC4)c3C2)cn1 | -6.66%
19 | CCC(=O)N1CCCCC1c1nc(O)c2c(n1)CN(C(=O)C1CC1)CC2 (configuration not stated) | 1.23%
20 | NC(=O)N1CCC(NCc2cc(Br)ccc2Cl)CC1 | -6.43%
21 | Cc1ncncc1C(=O)N1CCCN(Cc2ncc(Cl)n2C)CC1 | 6.45%
22 | Cc1ccccc1C(C#N)NC(=O)c1cccc2c1OCCO2 (configuration not stated) | -3.38%

Row | SMILES | cytotoxicity at 10 µM
23 | CC(C)N1CCC(O)(CNC(=O)CC2OCCc3ccccc32)CC1 (configuration not stated) | 5.02%
24 | CS(=O)(=O)c1ccccc1NC(=O)N[C@@H]1c2ccccc2C[C@@H]1O | -42.2%
25 | O=C(NCc1nc(C2CC2)no1)N1CCOC(c2ccccc2F)C1 (configuration not stated) | -53.7%
26 | CC(Oc1cc(Cl)cc(Cl)c1)C(=O)NCCS(N)(=O)=O (configuration not stated) | -11.7%
27 | CCN(CC)Cc1ccccc1NCc1c(C)noc1C | -2.04%
28 | CN(Cc1nnc(C2CC2)n1C)C1CCN(CCc2ccccc2)C1 (configuration not stated) | 2.03%
29 | CCC(C#N)NC(=O)COC1CCCCC1 (configuration not stated) | 5.48%
30 | CCOc1ccccc1C(CC(=O)N(C)c1ccccc1)NC(C)=O (configuration not stated) | -8.28%
31 | CC(NCC1CCN(CCO)CC1)c1ccc(F)c(Cl)c1 (configuration not stated) | -9.04%
32 | Cn1cc(CNC2CCS(=O)(=O)C2)c(-c2cc3ccccc3o2)n1 (configuration not stated) | -39.1%
33 | COCCn1ccc(NC(=O)CNC(=O)CC(C)(C)C)n1 | 17.3%
34 | c1ccc(-c2cnc(CNC3CCc4ncnn4C3)o2)cc1 (configuration not stated) | -3.78%
35 | O=C(CN1CCOc2ccc(Cl)cc21)NCCCn1ccnc1 | -7.49%
36 | CC(C)Cc1nc(CN(C)CCOc2ccccc2F)no1 | -0.731%
37 | O=S(=O)(NC1CCCCC12OCCO2)c1ccc2c(c1)OCCO2 (configuration not stated) | -0.839%
38 | COCCCN(Cc1ccc(F)cc1Cl)C1CCS(=O)(=O)C1 (configuration not stated) | 13.7%
39 | CC(CCN1CCOCC1)NC(=O)c1cccc(C(F)(F)F)c1F (configuration not stated) | -44.8%
40 | Cn1c(CC2CCS(=O)(=O)C2)nnc1SCCOc1ccccc1F (configuration not stated) | -6.82%
41 | COc1cccc(CN(C)S(=O)(=O)N2CCOCC2)c1 | -8.62%
42 | CS(=O)(=O)NCC1CCCCN1C(=O)Nc1cccnc1N1CCCC1 (configuration not stated) | -3.45%
43 | Cc1ccc(S(=O)(=O)NC(=O)c2c(C)noc2C(C)C)cc1C | -9.11%
44 | O=C(NC1CC2(CCN(CCO)CC2)Oc2ccccc21)c1csnn1 (configuration not stated) | -101%

Row | SMILES | cytotoxicity at 10 µM
45 | Cc1ccc(CN2CCCC23CCN(S(=O)(=O)c2ccccc2)C3)o1 (configuration not stated) | 0.642%
46 | CN1C(=O)C2(CCN(CCO)C2)c2ccccc21 (configuration not stated) | 5.84%
47 | COc1ccc(CCCN2C(=O)O[C@@H]3CN(C4CCOCC4)C[C@@H]32)cc1 | -1.47%
48 | CCN(C)CC(=O)N1CCN(Cc2ccccc2)[C@@H]2CS(=O)(=O)C[C@@H]21 | -5.18%
49 | N#Cc1ccccc1C(=O)N1C[C@@H](CN2CCOCC2)[C@@H](CO)C1 | -1.06%
50 | O=C(NCCc1cccnc1)C1CCCN(Cc2ccco2)C1 (configuration not stated) | -3.98%
51 | Cc1csc(CN(C)C(=O)c2cccc(CCC(C)(C)O)c2)n1 | -2.32%
52 | CNc1ncc(CN(C)C(=O)c2ccccc2C2CCNC2)cn1 (configuration not stated) | 0.272%
53 | Cc1ccc(C(=O)N2CCC(c3nccn3Cc3ccncc3)CC2)s1 | 1.2%
54 | CCOCc1nc2c(c(N3CCCn4nc(C)cc4C3)n1)CCNCC2 | 11.3%
55 | COc1cccc(-c2noc(-c3ccc(NCC(C)C)nc3)n2)c1OC | -12.2%
56 | Cc1cnc(C(=O)N2CCN(C(=O)C(C)C)[C@@H]3CS(=O)(=O)C[C@@H]32)cn1 | 7.91%
57 | CCC[C@H]1CN(S(C)(=O)=O)C[C@@H]1NC(=O)COC(C)C | -1.09%
58 | c1ccc(OCCSC2=NCCN2)cc1 | 1.52%
59 | Cc1cc(N2CCN(C(=O)CCc3scnc3C)CC2)cc(C)n1 | -48.4%
60 | COCCN(CC(N)=O)CC1CCCN(C2Cc3ccccc3C2)C1 (configuration not stated) | -3.01%
61 | O=C(CCC1CCN(C2CSCCSC2)CC1)NCC1CCCO1 (configuration not stated) | 6.5%
62 | CC(=O)NCC1CCC2(CCN(c3ncnc4oc(C)nc34)CC2)O1 (configuration not stated) | 1.32%
63 | CC(=O)N[C@@H]1CN(c2nc(C(N)=O)cs2)C[C@H]1c1ccc(C)o1 | -41.2%
64 | Cc1nccc(N2CCC(=O)N(Cc3ccc(F)cc3)C(C(C)C)C2)n1 (configuration not stated) | -0.449%
65 | Cc1noc(C(C)C)c1C(=O)NCc1cccnc1 | 3.93%
66 | Cc1oc(C(=O)O)cc1S(=O)(=O)Nc1ccccc1F | -2.8%

Row | SMILES | cytotoxicity at 10 µM
67 | CC(C(=O)NCCN1CCN(C)CC1)n1cncn1 (configuration not stated) | 0.449%
68 | CC(NC(=O)CSCC#N)c1ccc(Cl)cc1 (configuration not stated) | -2.13%
69 | Cc1cc(C)n(C2CCCN(C(=O)c3csc(C4CC4)n3)C2)n1 (configuration not stated) | -2.51%
70 | Cc1ncc2c(n1)CN(CC(=O)Nc1nnc(C)s1)CC2 | 0.153%
71 | Cc1nc(CN2CCCC2Cn2cncn2)no1 (configuration not stated) | -7.01%
72 | Cc1cc(C)n(-c2ccc(CNCc3ccc(C)o3)cn2)n1 | -6.57%
73 | COc1cc(C(=O)NCc2ccc3c(c2)CCCN3C)cc(OC)c1Br | -6.69%
74 | Cc1sc(-c2ccco2)nc1C(=O)N1CCCC1Cn1cccn1 (configuration not stated) | -11.2%
75 | CCc1nccn1C1CCCN(C(=O)c2ccc3c(c2)OCO3)C1 (configuration not stated) | -12.6%
76 | CC(C)(C)c1nc(CN(Cc2cccs2)C2CCS(=O)(=O)C2)no1 (configuration not stated) | -3.63%
77 | COc1ccc(C2=CCN(C(=O)C3CCN(C)C(=O)C3)CC2)cc1 (configuration not stated) | -9.09%
78 | Cc1nc(CN(Cc2ccccc2)C2CCS(=O)(=O)C2)oc1C (configuration not stated) | -8.13%
79 | N#Cc1ccc(F)c(CN2CCCC2Cn2cnc3ccccc32)c1 (configuration not stated) | 0.224%
80 | Cc1noc(CN(Cc2ccc3c(c2)OCO3)Cc2ccc(C)o2)n1 | -0.194%
81 | Cc1nnc(C(C)N2CCN(Cc3ccc4c(c3)OCO4)CC2)o1 (configuration not stated) | -11.6%
82 | Cc1nc(N2CCN(C(=O)c3ccsc3)CC2)c2cnn(C)c2n1 | -10.6%
83 | COCc1cccc(CNC(=O)CN2CCCC2c2noc(C)n2)c1 (configuration not stated) | 0.762%
84 | CC(Cn1ccnc1)NC(=O)C1(c2ccc3c(c2)OCCO3)CCCC1 (configuration not stated) | -2.5%
85 | c1ccc(CN2CCCC2Cn2cncn2)nc1 (configuration not stated) | -10.8%
86 | CN1CCOC(CNCc2coc(-c3cccs3)n2)C1 (configuration not stated) | -3.71%
87 | Cc1nc(C)n(CC2CCCCN2CC(=O)NC2CCOCC2)n1 (configuration not stated) | -9.32%
88 | Cc1cc(C)cc(N(C)S(=O)(=O)c2cc(C(=O)O)cs2)c1 | -10.4%

Row | SMILES | cytotoxicity at 10 µM
89 | Cc1nccn1C1CCCN(C(=O)c2ccc3c(c2)NC(=O)CO3)C1 (configuration not stated) | -11.5%
90 | Cc1noc(C)c1C(=O)N1C[C@H]2CCC[C@@]2(COc2ccccn2)C1 | -5.53%
91 | CN(C)C[C@H]1C[C@@H]2CN(C(=O)c3ccno3)C[C@@H]2O1 | -6.32%
92 | CN(C)Cc1n[nH]c2c1CCN(Cc1cccs1)C2 | 1.63%
93 | COc1cccc(CNC(C)c2ccc(-n3ccnc3)cc2)c1OC (configuration not stated) | -35.1%
94 | C[C@@H]1C[C@H]2CN(Cc3nccs3)C[C@H]2O1 | -1.22%
95 | CC(C)N1C[C@@H]2CN(C(=O)NCc3ccccc3)CCC[C@]2(C(=O)O)C1 | 9.37%
96 | Cc1cc(CN2CC[C@H]3C[C@H](C(=O)N4CCC(C)CC4)O[C@H]3C2)no1 | 1.34%
97 | O=C(NCc1ccccn1)[C@@]12CCO[C@@H]1CCN(C1CCCC1)C2 | -105%
98 | CN1CCO[C@@H]2CN(C(=O)COc3cccc(Cl)c3)C[C@@H]2C1 | -9.58%
99 | O=C(c1cccnc1)N1CC[C@H](OCC2CC2)[C@@H]1Cc1cccnc1 | -0.53%
100 | Cc1noc(C)c1CN1CCOCC12CCN(c1cnccn1)CC2 | -101%
101 | CN1CCN(C(=O)[C@@H]2CC[C@@H]3[C@@H](CCN3c3ncccn3)O2)CC1 | 7.13%
102 | Cn1cc(CN2C[C@@H]3COC[C@]3(CNC(=O)c3ccsc3)C2)cn1 | -0.0273%
103 | O=C(COC[C@@]12CCC[C@@H]1CN(C1CCCC1)C2)N1CCCC1 | -112%
104 | c1cnc(N2CCC3(CCN(CC4CCOC4)C3)CC2)nc1 (configuration not stated) | -0.877%
105 | COCCN1CCC2(CCN(c3ncccn3)CC2)C1=O | 3.47%
106 | COCCN1C(=O)[C@@H]2CC[C@H]1CN(C(=O)CCc1n[nH]c(C)c1C)C2 | 13.5%
107 | Cc1ncc(C(=O)N2C[C@@H]3CC[C@H]2CN(S(=O)(=O)N(C)C)C3)c(C)n1 | 16.9%
